{"data": "Measured values collected from several papers", "note": "Each line is one published result; the experiments were not run side by side. pEC50: −log10 of the molar value."}
{"Compound": "CCN1CCN(c2cc3c(cc2F)c(=O)c(C(=O)O)cn3C2CC2)CC1", "target or system": "Salmonella enterica", "test": "microbial growth", "system": "F98, TYPHIMURIUM", "setting": "20 h, pH 7", "measurement": "MIC", "value": "0.0313 µg/mL"}
{"Compound": "CONc1ccnc(Nc2cccc(-c3cccnc3)c2)n1", "target or system": "BJ", "test": "cell growth or viability, ATP luminescence", "setting": "72 h", "measurement": "pEC50", "value": "< 4.92"}
{"Compound": "CN(C)[C@@H]1C(O)=C(C(N)=O)C(=O)[C@@]2(O)C(O)=C3C(=O)c4c(O)cccc4[C@@](C)(O)[C@H]3C[C@@H]12", "target or system": "Salmonella enterica", "test": "microbial growth", "system": "ENTERITIDIS", "setting": "20 h, pH 7.2", "measurement": "MIC", "value": "2 µg/mL"}
{"Compound": "CNc1ccnc(Nc2cccc(-c3cccnc3)c2)n1", "target or system": "BJ", "test": "cell growth or viability, ATP luminescence", "setting": "72 h", "measurement": "pEC50", "value": "< 4.70"}
{"Compound": "O=c1cc(-c2ccc(O)c(O)c2)oc2cc(O)cc(O)c12", "target or system": "Helicobacter pylori", "test": "microbial growth, broth dilution", "setting": "3.9 µg/mL", "measurement": "inhibition", "value": "100%"}
{"Compound": "COC(=O)c1cccc(-c2cccc(Nc3nccc(NC(C)C)n3)c2)c1", "target or system": "BJ", "test": "cell growth or viability, ATP luminescence", "setting": "72 h", "measurement": "pEC50", "value": 4.88}
{"Compound": "Cc1ccc(-c2nc3ccccc3s2)cc1NC(=O)c1cc([N+](=O)[O-])c(NC2CCN(C)CC2)cc1Cl", "target or system": "BJ", "test": "cell growth or viability, ATP luminescence", "measurement": "pEC50", "value": "< 5.04"}
{"Compound": "O=C(O)c1ccc(O)cc1", "target or system": "Helicobacter pylori", "test": "microbial growth, broth dilution", "setting": "125 µg/mL", "measurement": "inhibition", "value": "100%"}
{"Compound": "Cc1cc(NS(=O)(=O)c2ccc(N)cc2)no1", "target or system": "Salmonella enterica", "test": "microbial growth", "system": "ENTERITIDIS", "setting": "20 h, pH 5.5", "measurement": "MIC", "value": "128 µg/mL"}
{"Compound": "COC(=O)c1cccc(Nc2nccc(NC3CCCCC3)n2)c1", "target or system": "BJ", "test": "cell growth or viability, ATP luminescence", "setting": "72 h", "measurement": "pEC50", "value": "< 4.77"}
{"Compound": "O=c1cc(-c2ccc(O)cc2)oc2cc(O)cc(O)c12", "target or system": "Helicobacter pylori", "test": "microbial growth, broth dilution", "setting": "3.9 µg/mL", "measurement": "inhibition", "value": "100%"}
{"Compound": "CO/N=C(\\C(=O)N[C@@H]1C(=O)N2C(C(=O)O)=C(CSc3nc(=O)c(=O)[nH]n3C)CS[C@H]12)c1csc(N)n1", "target or system": "Salmonella enterica", "test": "microbial growth", "system": "F98, TYPHIMURIUM", "setting": "20 h, pH 7.2", "measurement": "MIC", "value": "0.125 µg/mL"}
